Assays:
[1] = molecular target: E3 ubiquitin-protein ligase XIAP (Homo sapiens, UniProt P98170); assay: Binding affinity to recombinant XIAP BIR3 by FP assay
How it was run: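 Competitive fluorescence-polarization assay on the XIAP BIR3 domain; binding expressed as Ki.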

PC-3 = assay: Growth inhibition in human PC3 cell line; format: functional, cell-based
How it was run: (§1)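 Human cancer cells (MDA-MB-231 (2LMP) breast line; PC-3 prostate line) exposed to compound for 4 days across a concentration series spanning 0.01–100 μM. Growth read by WST assay; IC50 taken from the dose-response curve.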

MDA-MB-231 = assay: Growth inhibition in human MDA-MB-231 cell line; format: functional, cell-based; how it was run: as §1

Chain of E3 ubiquitin-protein ligase XIAP (P98170 whole entry, the tested form may be a part): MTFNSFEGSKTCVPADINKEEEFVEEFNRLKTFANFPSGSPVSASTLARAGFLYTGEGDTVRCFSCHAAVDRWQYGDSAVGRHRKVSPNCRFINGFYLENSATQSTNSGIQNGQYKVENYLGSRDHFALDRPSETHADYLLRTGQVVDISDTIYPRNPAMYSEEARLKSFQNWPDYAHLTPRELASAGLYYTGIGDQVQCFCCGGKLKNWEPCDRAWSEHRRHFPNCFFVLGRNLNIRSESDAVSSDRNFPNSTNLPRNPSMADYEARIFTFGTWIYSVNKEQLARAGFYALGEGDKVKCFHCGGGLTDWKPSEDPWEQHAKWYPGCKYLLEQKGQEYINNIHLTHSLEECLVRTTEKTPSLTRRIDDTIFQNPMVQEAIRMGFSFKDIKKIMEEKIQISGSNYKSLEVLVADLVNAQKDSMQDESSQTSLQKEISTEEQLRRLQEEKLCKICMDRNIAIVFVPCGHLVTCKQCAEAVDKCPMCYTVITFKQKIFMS

Row | Ki [1] [nM] | IC50 (PC-3) [nM] | IC50 (MDA-MB-231) [nM] | Structure (SMILES)
1 | 710 | – | – | O=C1C=C(O)C(=O)C(CCc2ccccc2)=C1O
2 | 480 | – | – | CCCCc1cccc(CCC2=C(O)C(=O)C=C(O)C2=O)c1
3 | 1300 | – | – | O=C1C=C(O)C(=O)C(CCCCc2ccccc2)=C1O
4 | 10400 | – | – | CCC1=C(O)C(=O)C=C(O)C1=O
5 | 400 | – | – | CCCCCCCCCCCC1=C(O)C(=O)C=C(O)C1=O [EMBELIN]
6 | – | 5500 | 5000 | Cc1cccc(CCc2cccc(CCC3=C(O)C(=O)C=C(O)C3=O)c2)c1

Reference: ChEMBL document CHEMBL1139728, “Design, synthesis, and characterization of new embelin derivatives as potent inhibitors of X-linked inhibitor of apoptosis protein” (Bioorg Med Chem Lett, 2006)
